Tests used:
[1] = Drug metabolism in human KB cells assessed as formation of protoporphyrin 9 after 2 to 24 hrs by fluorescence spectrometer; format: ADME, cell-based
Method in brief: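 KB monolayers (48 h after seeding ~5×10^4/well) washed, then given prodrug or ALA at 50 μM in serum-free medium at 37 °C. PpIX fluorescence read in wells at 2, 4, 6 and 24 h, excitation 405 nm, emission 635 nm. Untreated wells subtracted for autofluorescence; mean intensity in arbitrary units, triplicate.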

[2] = test system: CNE-2; test: Phototoxicity in human CNE2 cells assessed as reduction in cell viability preincubated for 4 hrs followed by irradiation with 4 J/cm2 light dose measured after 24 hrs by MTT assay; format: functional
[3] = test system: CNE-2; test: Potency index, ratio of ALA LD80 to test compound LD80 for phototoxicity against human CNE2 cells; format: functional
[4] = Dark toxicity against human KB cells assessed as cell survival at 100 uM after 4 hrs by MTT assay; format: cell-based; conditions: read-out: Survival
Method in brief: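 Cells seeded ~5 × 10^4 per well, grown 48 h, washed with PBS, then exposed to compound in medium for 4 h without irradiation. Incubation then continued for 24 h after prodrug removal. Viability by MTT (1 mg/mL, 2 h), formazan dissolved in DMSO, A570, expressed as percentage of untreated control wells on the same plate. Triplicate.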

[5] = test system: MCF7; test: Phototoxicity in human MCF7 cells assessed as reduction in cell viability preincubated for 4 hrs followed by irradiation with blue light at 2.5 J/cm2 and subsequent incubation for 18 hrs measured after 24 hrs post treatment by MTT assay; format: functional; conditions: for CC50: MCF7, light or radiation study, read-out: LD50 (the source's name)
Method in brief: (§1)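 Cells seeded ~5 × 10^4 per well, grown 48 h, washed with PBS, then 4 h with compound (five concentrations within 1–100 μM, triplicate, three untreated control wells per plate). Irradiated with blue light, peak ~420 nm, 2.5 J/cm². Medium replaced, cells kept a further 18 h. MTT read at A570 24 h after treatment; survival expressed as percentage of control. LD50 taken from two sets of experiments.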

[6] = test system: MCF7R; test: Phototoxicity in human doxorubicin resistant MCF7/R cells assessed as reduction in cell viability preincubated for 4 hrs followed by irradiation with blue light at 2.5 J/cm2 and subsequent incubation for 18 hrs measured after 24 hrs post treatment by MTT assay; format: functional; conditions: for CC50: light or radiation study, read-out: LD50 (the source's name); method in brief: as §1
[7] = test system: KB; test: Phototoxicity in human KB cells assessed as reduction in cell viability preincubated for 4 hrs followed by irradiation with blue light at 2.5 J/cm2 and subsequent incubation for 18 hrs measured after 24 hrs post treatment by MTT assay; format: functional; conditions: for CC50: light or radiation study, read-out: LD50 (the source's name); method in brief: as §1
[8] = test system: KB; test: Dark toxicity against human KB cells preincubated for 4 hrs followed by compound washout measured after 24 hrs by MTT assay; format: cell-based
Method in brief: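 KB cells seeded ~5×10^4/well, grown 48 h, PBS-washed, then exposed to compound for 4 h without irradiation. Medium replaced and cells kept a further ~24 h. Survival by MTT (1 mg/mL in EMEM, 2 h), formazan dissolved in DMSO, A570, expressed as % of untreated control wells. Triplicate wells.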

[9] = Drug metabolism in human doxorubicin resistant MCF7/R cells assessed as formation of protoporphyrin 9 at 100 uM after 6 hrs by fluorescence spectrometer; format: ADME, cell-based; conditions: mcf7r
Method in brief: (§2)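 MCF-7R monolayers exposed 6 h at 37 °C to ALA, conjugates or ALA hexyl/octyl esters at 1–100 μM in serum-free medium. PpIX emission at 635 nm (405 nm excitation; spectra 600–750 nm) read in wells. Untreated controls subtracted; mean of triplicates in arbitrary units.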

[10] = test system: KB; test: Dark toxicity against human KB cells at 200 uM preincubated for 4 hrs followed by compound washout measured after 24 hrs by MTT assay; format: cell-based
Method in brief: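 Dark toxicity in KB cells: 200 μM compound for 4 h with no light, removed, cells kept 24 h. Viability by MTT (2 h, A570 after DMSO solubilisation), given as % of untreated controls. Triplicate.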

[11] = test system: CNE-2; test: Phototoxicity in human CNE2 cells assessed as reduction in cell viability preincubated for 4 hrs followed by irradiation with 6 J/cm2 light dose measured after 24 hrs by MTT assay; format: functional
[12] = test system: KB; test: Dark toxicity against human KB cells assessed as cell survival at 100 uM after 24 hrs by MTT assay; format: cell-based
[13] = Drug metabolism in human KB cells assessed as protoporphyrin 9 formation at 500 uM preincubated for 1 hr at 4 degC followed by compound washout and subsequent incubation for 4 hrs at 37 degC by fluorescence spectrometer; format: ADME, cell-based
Method in brief: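 KB cells exposed 1 h to 500 μM prodrug in clear medium at either 4 °C or 37 °C, plates foil-wrapped. Compound then removed, PBS rinse, fresh medium, both plates 4 h at 37 °C. PpIX read in wells at 405/635 nm after subtracting untreated wells.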

[14] = Drug metabolism in human KB cells assessed as formation of protoporphyrin 9 preincubated for 2 hrs followed by compound washout measured after 24 hrs by HPLC-based fluorescence analysis; format: ADME, cell-based
Method in brief: (§3)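 Cells given ALA or conjugate for 2 h at 37 °C, then fresh medium without compound. At 24 h, lysed in CelLytic (15 min, room temperature), scraped and spun 1800g for 10 min. Supernatant PpIX read by fluorescence at 405/635 nm and normalised per mg protein (BCA). Untreated blanks subtracted.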

[15] = Drug metabolism in human doxorubicin resistant MCF7/R cells assessed as formation of protoporphyrin 9 at 100 uM after 6 hrs by fluorescence spectrometer relative to ALA; format: ADME, cell-based; conditions: mcf7r; method in brief: as §2
[16] = Drug metabolism in human KB cells assessed as formation of protoporphyrin 9 at 100 uM after 6 to 24 hrs by fluorescence spectrometer; format: ADME, cell-based
Method in brief: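 Time course in KB cells at 37 °C after 100 μM conjugate, ALA, or 1:1 ALA + HPO mixture in serum-free medium. Well PpIX fluorescence read at 405 nm excitation / 635 nm emission, control autofluorescence subtracted, triplicate means.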

[17] = Drug metabolism in human doxorubicin resistant MCF7/R cells assessed as formation of protoporphyrin 9 preincubated for 2 hrs followed by compound washout measured after 24 hrs by HPLC-based fluorescence analysis; format: ADME, cell-based; conditions: mcf7r; method in brief: as §3
[18] = Drug metabolism in mouse PAM212 cells assessed as formation of protoporphyrin 9 at 0.01 mM after 6 hrs by fluorescence spectrometer relative to ALA; format: ADME, cell-based; conditions: pam212, 6 h, 10 µM

| SMILES | Drug metabolism [1] | Activity [5] | CC50 [5] | Activity [6] | CC50 [6] | Activity [7] | CC50 [7] | Activity [10] | Activity [12] | Drug metabolism [13] | other results |
| --- | --- | --- | --- | --- | --- | --- | --- | --- | --- | --- | --- |
| CCCCCCOC(=O)CCC(=O)CN [HEXAMINOLEVULINATE] | Metabolite_Detected | Dose-dependent effect | 9.3 µM | Dose-dependent effect | 8.4 µM | Dose-dependent effect | 2.6 µM | – | – | – | LD80 [2]: 0.03 mM; Ratio [3]: 40; viability at 4 h, 100 µM [4]: 9%; Activity [8]: Toxic |
| NCC(=O)CCC(=O)O [AMINOLEVULINIC ACID] | – | Dose-dependent effect | 131 µM | Dose-dependent effect | 122 µM | Dose-dependent effect | 124 µM | Non-Toxic | Non-Toxic | Metabolite_Notdetected | Drug metabolism [9]: Metabolite_Detected; LD80 [11]: 0.75 mM |
| CCc1c(O)c(=O)ccn1CCOCCOCCOC(=O)CCC(=O)CN.Cl | Metabolite_Detected | Dose-dependent effect | 15.8 µM | Dose-dependent effect | 11.3 µM | Dose-dependent effect | 19.6 µM | Non-Toxic | Non-Toxic | Metabolite_Detected | Drug metabolism [14]: Metabolite_Detected; fold change (FC) [15]: 20; Drug metabolism [16]: Metabolite_Detected; Drug metabolism [17]: Metabolite_Detected |
| COC(=O)CCC(=O)CNC(=O)[C@H](Cc1ccccc1)NC(C)=O | – | – | – | – | – | – | – | – | – | – | fold change (FC) [18]: 5 |

From ChEMBL document CHEMBL4049424, “Hydroxypyridinone and 5-Aminolaevulinic Acid Conjugates for Photodynamic Therapy” (J Med Chem, 2017)
